Source: ChEMBL document CHEMBL2390875, “Synthesis and pharmacological investigation of new N-hydroxyalkyl-2-aminophenothiazines exhibiting marked MDR inhibitory effect” (Bioorg Med Chem, 2013)
Activity calls are given as the source filed them. The rule behind the calls is not given here.

Test system: Hepatocyte
Assay: Cytotoxicity against Wistar rat primary hepatocytes assessed as change in cell viability at 10 uM after 3 hrs by MTT assay
Type: cell-based
Procedure, shortened: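 Primary hepatocytes from male Wistar rats (200-250 g), cultured as a monolayer, exposed 3 h to compound or vehicle (control), washed, then incubated with 1 mg/mL MTT for 2 h. Cells lysed in DMSO and absorbance read at 570 nm. Viability expressed as % of control.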

For `COc1ccc(-n2nnc(CCC(O)CN3c4ccccc4Sc4ccc(NCCN5CCOCC5)cc43)n2)cc1` (stereo not drawn), which Activity is on record?
Its Activity is “Non-toxic”.

For `CCN(CC)c1ccc2c(c1)N(CC(O)CCc1nnn(-c3ccc(OC)cc3)n1)c1ccccc1S2` (racemic), which Activity is on record?
Its Activity is “Non-toxic”.

`COc1ccc(-n2nnc(CCC(O)CN3c4ccccc4S(=O)(=O)c4ccc(N5CCOCC5)cc43)n2)cc1` (stereo not drawn) was tested. Which Activity did it give?
The Activity was “Non-toxic”.

With `COc1ccc(-n2nnc(CCC(O)CN3c4ccccc4Sc4ccc(N5CCOCC5)cc43)n2)cc1` (racemic) [listing 1 of 2 here] as the compound, how does the Activity read?
The Activity was “Non-toxic”.

Which Activity does the source give for `COc1ccc(-n2nnc(CCC(O)CN3c4ccccc4[S+]([O-])c4ccc(N5CCOCC5)cc43)n2)cc1` (stereo not drawn) here?
The Activity was “Non-toxic”.

Test system: Hepatocyte
Assay: Inhibition of p-gp in Wistar rat primary hepatocytes assessed as inhibition of rhodamine 123 efflux at 10 uM after 3 hrs
Type: cell-based
Procedure, shortened: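 Collagenase-perfused male Wistar rat hepatocytes plated on collagen and cultured 4 days in supplemented Williams Medium E. Cells preloaded 30 min with 5 µM RH123, then exposed 3 h to compound or 0.1% DMSO vehicle. Cells washed with ice-cold HBSS and lysed in 0.5% Triton X100. Intracellular RH123 read by fluorescence at 519/538 nm. Mean ± SD from three isolations, four wells per condition, Student's t-test.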

For `COc1ccc(-n2nnc(CCC(O)CN3c4ccccc4Sc4ccc(N5CCOCC5)cc43)n2)cc1` (racemic) [listing 2 of 2 here], which inhibition is on record?
The inhibition was “Active”.

`CCN(CC)c1ccc2c(c1)N(CC(O)CCc1nnn(-c3ccc(OC)cc3)n1)c1ccccc1S2` (racemic) was tested. Which inhibition did it give?
Its inhibition is “Active”.

With `COc1ccc(-n2nnc(CCC(O)CN3c4ccccc4S(=O)(=O)c4ccc(N5CCOCC5)cc43)n2)cc1` (stereo not drawn) as the compound, how does the inhibition read?
The inhibition was “Active”.

`COc1ccc(-n2nnc(CCC(O)CN3c4ccccc4Sc4ccc(N5CCN(C)CC5)cc43)n2)cc1` (single isomer, unassigned; (-)) was tested. Which inhibition did it give?
Its inhibition is “Active”.

How did the inhibition turn out when `COc1ccc(-n2nnc(CCC(O)CN3c4ccccc4Sc4ccc(N5CCN(C)CC5)cc43)n2)cc1` (racemic) was run?
The inhibition was “Active”.

Which inhibition does the source give for `COc1ccc(-n2nnc(CCC(O)CN3c4ccccc4[S+]([O-])c4ccc(N5CCOCC5)cc43)n2)cc1` (stereo not drawn) here?
The inhibition was “Active”.

With `COc1ccc(-n2nnc(CCC(O)CN3c4ccccc4Sc4ccc(N5CCN(C)CC5)cc43)n2)cc1` (single isomer, unassigned; (+)) as the compound, how does the inhibition read?
Its inhibition is “Active”.

Which inhibition does the source give for `COc1ccc(-n2nnc(/C=C\C=C\N3c4ccccc4Sc4ccc(Cl)cc43)n2)cc1` here?
Its inhibition is “Active”.

Which inhibition does the source give for `COc1ccc(-n2nnc(CCC(O)CN3c4ccccc4Sc4ccc(N5CCOCC5)cc43)n2)cc1` (stereo in doubt; (+)-3h) here?
The inhibition was “Active”.

Which inhibition does the source give for `COc1ccc(-n2nnc(CCC(O)CN3c4ccccc4Sc4ccccc43)n2)cc1` (stereo not drawn) here?
The inhibition was “Active”.

`COc1ccc(-n2nnc(CCC(O)CN3c4ccccc4Sc4ccc(NC(C)=O)cc43)n2)cc1` (stereo not drawn) was tested. Which inhibition did it give?
The inhibition was “Active”.

`COc1ccc(-n2nnc(CCC(O)CN3c4ccccc4Sc4ccc(N5CCOCC5)cc43)n2)cc1` (single isomer, unassigned; (-)) was tested. Which inhibition did it give?
Its inhibition is “Active”.

For `COc1ccc(-n2nnc(CCC(O)CN3c4ccccc4Sc4ccc(C(F)(F)F)cc43)n2)cc1` (stereo not drawn), which inhibition is on record?
The inhibition was “Active”.
